T cruzi inh – blocks replication of Trypanosoma cruzi. inhibition, % (concentration not given with the values). 1.4% of 300,000 active. T. cruzi beta-gal in NIH3T3, luminescence, 90 h. AID 1885;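 active means mean inhibition across valid replicates above about 55%, limit read from the data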;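 further: signal also drops with host cell toxicity which is not excluded here; 0% = plate median of DMSO wells and 100% = zero luminescence signal; higher percent means less beta-gal luminescence so fewer parasites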
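Assay system: NIH/3T3 host cells with β-galactosidase reporter T. cruzi; input: 5,000 host fibroblasts per well; compound: single 50 nL compound addition per well in DMSO; timing: ≥90 h infection period, 3 h prior cell attachment; measured by: GalScreen β-gal luminescence, detergent lysis, 60 min; evaluation: percent inhibition of parasite-derived β-gal signal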
aSyn 5UTR inh – 5' untranslated region of α-synuclein, MLPCN primary screen; alpha-synuclein 5'UTR reporter, inhibitor activity; inhibition, % (tested at 7.5 µM); 0.82% of 300,000 active; in the data active means inhibition above about 60%;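 further: H4 neuroglioblastoma cells stably carrying SNCA 5'UTR luciferase fusion; 0% = DMSO wells and 100% = positive control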
SKKanGAS inh – blocks kanamycin growth of S. pyogenes SKKanGAS strain; BacTiter-Glo, 6 h; inhibition, % at 7.5 µM; 1.3% of 300,000 active; AID 1662;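 active means mean replicate score, as percent of positive control median, at least 50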;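 further: strain carries kanamycin resistance gene driven by streptokinase promoter and grows in 40 µg/ml kanamycin; loss of luminescence reflects streptokinase promoter inhibition or plain growth inhibition; 0% = median of DMSO wells and 100% = positive control at its reference dose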
Mdm2-MdmX inh – human Mdm2/MdmX binding inhibition. inhibition, % at 8 µM. 3% of 330,000 active. O15151+Q00987. SaOS-2 split-luciferase Mdm2/MdmX complementation, luminescence;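 active means inhibition of at least 50% at 8 µM in the primary screen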
CSC inhib – blocks cancer stem cells; inhibition, % at 7.5 µM; 1.1% of 300,000 active; AID 2717; cancer stem cell-like cells viability, luminescence; in the data active means inhibition above about 75%; tested in HMLE shEcad cells
Mdm2-MdmX conf – human Mdm2/MdmX binding inhibition, confirmed | luminescent assay | inhibition, % at 8 µM | shares compounds with Mdm2-MdmX inh | 55% of 10,000 active; in the data active means inhibition above about 40%
FLuc counter – inhibits full-length luciferase, flagging false Mdm2/MdmX hits; SaOS-2 full-length luciferase counterscreen, luminescence; inhibition, % at 8 µM; AID 504607; 77% of 6,200 active; shares compounds with Mdm2-MdmX inh;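 active means mean inhibition at 8 µM reaching about 37%, which flags the compound as non-specific, limit read from the data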;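 further: p53-null SaOS-2 cells with luciferase driven by a doxycycline-inducible promoter; compound on cells about two nights before reading with doxycycline added after day one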
Starred values were filed as active, the others as inactive; nt = no result given. Compounds with a hit are over-represented: about 5.4% of the library has one in this group of screens.

SMILES	T cruzi inh	aSyn 5UTR inh	SKKanGAS inh	Mdm2-MdmX inh	CSC inhib	Mdm2-MdmX conf	FLuc counter
Cc1ccc2c(c1)nnn2C1CCN(C(=O)c2ccccc2F)CC1	0	32	nt	-5	-20	nt	nt
O=C(COc1ccccc1Br)N1CCN(c2ccccc2)CC1	6	-9	-4	-20	nt	nt	nt
Cc1ccc(NS(=O)(=O)c2ccc(OCC(=O)NCc3cccnc3)cc2)cc1	7	14	6	nt	28	nt	nt
CCN(CC)C(=O)Cn1nc(-c2ccc(Cl)cc2)c2ccccc2c1=O	8	-2	-5	7	-3	nt	nt
COc1cccc(N2CCN(Cc3nc4ccccc4c(=O)[nH]3)CC2)c1	8	-2	1	5	-13	nt	nt
COc1cc(/C=N/Nc2nc(C)cc(C)n2)cc(OC)c1OC	-9	-1	1	21	8	nt	nt
COc1ccccc1[C@]1(C)ON(c2ccccc2C(F)(F)F)C1=O	nt	nt	nt	92*	48	77*	37*
Cc1cc(OCCN2CCC(Cc3ccccc3)CC2)ccc1[N+](=O)[O-]	50	-17	0	18	57	nt	nt
CCOC(=O)C1CCCN(C(=O)CNC(=O)c2ccc(Br)o2)C1 (stereo not given)	nt	nt	nt	-9	13	nt	nt
C=C1/C=C(\C)[C@](C)(O)C[C@H](O)CC(=O)[C@H](O)[C@@H](O)[C@H](C)C[C@H](C)OC(=O)/C(C)=C/CC/C=C/[C@@H]2O[C@H]2C[C@H](C)C1	nt	nt	nt	97*	nt	-28	nt
Nc1nonc1-n1nnc(C(=O)N/N=C/c2ccc(OCc3ccccc3)cc2)c1CNc1ccccc1	-24	-50	5	77*	13	10	nt
Cc1cc(C)c(S(=O)(=O)NCC2CCC(C(=O)NCCCN3CCC(C)CC3)CC2)c(C)c1 (stereo not given)	27	-23	-4	51*	-3	5	nt
O=C(Nc1nc(-c2ccccc2)cs1)c1ccccc1NS(=O)(=O)c1ccc(F)cc1	-8	63*	85*	90*	121*	89*	26
COc1ccc2nc3cc(Cl)ccc3c(Nc3cc(C(C)C)c(O)cc3C)c2c1	43	-39	12	94*	103*	64*	64*
NC1=NC[C@@H](CC2CCCCC2)N1CCc1cc(C(F)(F)F)cc(C(F)(F)F)c1	nt	nt	nt	99*	139*	100*	51*
Nc1nonc1-n1nnc(C(=O)N/N=C/c2ccc(F)cc2)c1-c1ccc2c(c1)OCO2	-22	8	10	59*	6	-9	nt
CCn1c(SCC(=O)Nc2ccc(NC(C)=O)cc2)nc2c([nH]c3ccccc32)c1=O	-2	0	-2	52*	-12	44*	44*
Nc1c(C(=O)O)sc2nc(-c3ccccc3)c3c(c12)CCCC3	0	14	nt	-6	0	nt	nt
CCc1ccc2[nH]c(=O)c(CN(CCCN3CCOCC3)C(=O)Nc3cccc(Cl)c3)cc2c1	36	-5	3	50*	8	34	nt
CC[C@H](C)[C@@H](CNC)NC[C@@H](Cc1ccc(O)cc1)NCC(C)(C)C	4	5	0	39	-3	nt	nt
COc1ccc(S(=O)Cc2ccc(C(=O)N3CCN(c4cccc(C)c4C)CC3)o2)cc1 (stereo not given)	-6	36	2	50*	50	55*	36*
Cc1c(C(C)NC(=O)c2cc(COc3cccc4cnccc34)on2)cnn1C (stereo not given)	9	-15	-2	30	-14	nt	nt
CCC(C)Sc1cccc(-c2nc3ccc(C)cn3c2NC2CCCCC2)c1 (stereo not given)	20	27	5	26	7	nt	nt
O=C(O)c1c2c(nc3ccccc13)/C(=C/c1ccc(O)cc1)CC2	-13	44	-12	62*	-9	60*	106*
COc1cc(OC)c(C#N)c(S(=O)(=O)Cc2ccccc2)c1	13	-3	-1	1	3	nt	nt
COc1ccc2nc(SCC(=O)NC(C)c3ccccc3)[nH]c2c1 (stereo not given)	nt	nt	nt	-23	-2	nt	nt
Oc1ccc(/C=N/Nc2nccnc2Cl)c(O)c1	59*	88*	10	57*	95*	73*	39*
Cc1ccn(-c2ccc(NC(=O)c3cccs3)cc2)n1	-4	-63	6	-133	53	nt	nt
